Consider 15 molecules from ChEMBL document CHEMBL4041512, “Rational design of nitrofuran derivatives: Synthesis and valuation as inhibitors of Trypanosoma cruzi trypanothione reductase” (Eur J Med Chem, 2017).

Activity calls are given as the source filed them. No cut-off for these calls is given here.

Data set [1] concerns the target Trypanothione reductase (Trypanosoma cruzi) (UniProt P28593). The data set can be described thus: Inhibition of Trypanosoma cruzi trypanothione reductase at 100 uM using […] as substrate at pH 7.5 in presence of NADPH by photometric method. The note with it: TDE = time-dependent effect.
For data set [2], the system named is Trypanosoma cruzi. The data set can be described thus: Anti-parasitic activity against Trypanosoma cruzi Dm28c epimastigotes in logarithmic phase assessed as morphological changes at 30 uM measured after 48 hrs by resazurin assay. Format: functional.
The next data set addresses Trypanothione reductase (Trypanosoma cruzi, UniProt P28593). The data set can be described thus: Uncompetitive inhibition of Trypanosoma cruzi trypanothione reductase using […] as substrate at pH 7.5 in presence of NADPH by photometric method. A digest of the protocol:
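Reactions started with NADPH; compound-free reactions serve as control. Initial rates were plotted against TS₂ concentration and Ki was taken as the mean of at least three independent data sets, within ±10%.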

Data set [3] relates to Trypanosoma cruzi. The data set can be described thus: Anti-parasitic activity against Trypanosoma cruzi Dm28c epimastigotes in logarithmic phase measured after 24 to 48 hrs by resazurin assay. Format: functional. A digest of the protocol: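 Log-phase Dm28c epimastigotes at 1x10⁶ cells/ml in PBS plus 2% (w/v) glucose. Derivatives added at 0.1-100 µM final. Incubation 24-48 h, then viability read by resazurin. DMSO-only wells serve as negative control. Resazurin is also run with compound but no parasites. IC50 is the mean of at least three independent experiments, reproducible within ±10%.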

The next data set relates to HeLa. In words: Cytotoxicity against human HeLa cells measured after 24 hrs by crystal violet staining based assay. Format: cell-based. A digest of the protocol: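 HeLa cells seeded at 2.5 x 10⁴ cells/well in DMEM with 2% FBS, 24 h at 37°C, 5% CO₂. Medium replaced with compound, eight serial dilutions in duplicate, 24 h at 37°C. Cells fixed and stained with 0.75% crystal violet in 40% methanol for 10 min. Dye dissolved in 20% acetic acid and read at 540 nm, triplicate means. Untreated cells are the negative control.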

Data set [4] is described as follows: Selectivity index, ratio of EC50 for cytotoxicity against human HeLa cells to IC50 for anti-parasitic activity against Trypanosoma cruzi Dm28c epimastigotes. The conditions noted are these: read-out: Selectivity Index. Format: toxicity, cell-based. A digest of the protocol: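 HeLa crystal violet EC50 (24 h) divided by epimastigote IC50 (resazurin, 48 h growth).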

The test system of data set [5] is Trypanosoma cruzi. In words: Potency index, ratio of nifurtimox IC50 to test compound IC50 for Trypanosoma cruzi Dm28c epimastigotes in logarithmic phase. Format: functional.

Sequence of Trypanothione reductase (Trypanosoma cruzi) (P28593 whole entry, looked up): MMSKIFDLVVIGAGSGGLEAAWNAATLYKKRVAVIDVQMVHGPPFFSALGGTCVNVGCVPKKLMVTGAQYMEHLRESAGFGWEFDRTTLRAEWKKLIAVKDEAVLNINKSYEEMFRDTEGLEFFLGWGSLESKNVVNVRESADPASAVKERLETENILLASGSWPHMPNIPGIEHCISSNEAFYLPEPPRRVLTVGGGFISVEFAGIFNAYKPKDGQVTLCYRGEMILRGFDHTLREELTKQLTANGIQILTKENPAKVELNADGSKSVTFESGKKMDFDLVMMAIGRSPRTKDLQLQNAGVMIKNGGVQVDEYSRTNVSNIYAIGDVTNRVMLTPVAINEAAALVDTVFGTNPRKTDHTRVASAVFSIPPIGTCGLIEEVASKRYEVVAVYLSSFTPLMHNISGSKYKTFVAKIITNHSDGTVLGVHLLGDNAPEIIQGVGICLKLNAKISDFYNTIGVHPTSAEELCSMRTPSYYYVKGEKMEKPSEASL
Sequence of Trypanothione reductase (P28593 whole entry): as the sequence (P28593 whole entry, looked up) above

With `O=C(O)c1ccc([N+](=O)[O-])o1`, in data set [1], the inhibition entry is “Tde”. The result in the data set on Trypanosoma cruzi [2] was inactive.

Turning to `CCCN(CCC)C(=O)c1ccc([N+](=O)[O-])o1`, the Ki (commonly a dissociation constant, usually derived from enzyme kinetics or from competition with a known ligand) on Trypanothione reductase is 183 µM. Besides, the IC50 (usually the concentration at which inhibition is half-maximal) in the data set on Trypanosoma cruzi [3] was 19.6 µM.

In the case of `O=C(c1ccc([N+](=O)[O-])o1)N(Cc1ccccc1)Cc1ccccc1`, the Ki on Trypanothione reductase was determined as 68 µM. In data set [1], the inhibition entry was “Tde”. Moreover, the midpoint of inhibition with Trypanosoma cruzi [3], the IC50, lay at 1.1 µM. The EC50 (usually the concentration needed to bring the measured effect to its halfway point) in the data set on HeLa is 78 µM. Besides, the selectivity ratio in data set [4] was 70.1. For the same molecule, the “Ratio IC50” value in the data set with Trypanosoma cruzi [5] turned out to be 4.

For `O=C(c1ccc([N+](=O)[O-])o1)N1CCCC1`, the inhibitory constant (Ki) at Trypanothione reductase amounted to 187 µM. It took 64 µM to reach half-maximal inhibition in the data set on Trypanosoma cruzi [3] (IC50).

With `CC(C)(C)NC(=O)c1ccc([N+](=O)[O-])o1`, on Trypanothione reductase, the Ki was 313 µM. The IC50 with Trypanosoma cruzi [3] was 35 µM.

As to `CN(C)CCCNC(=O)c1ccc([N+](=O)[O-])o1`, the Ki at Trypanothione reductase came out at 118 µM. The inhibition entry in data set [1] is “Tde”. The same molecule displayed an IC50 with Trypanosoma cruzi [3] of 19 µM. The same molecule registered an EC50 in the data set on HeLa of 74 µM. The selectivity ratio in data set [4] was determined as 3.9.

For the molecule `CC(C)NC(=O)c1ccc([N+](=O)[O-])o1`, the Ki on Trypanothione reductase is 414 µM. Further, in the data set on Trypanosoma cruzi [3], half-maximal inhibition (IC50) required 18 µM. In the data set on HeLa, this molecule came in with an EC50 of 211 µM. The selectivity ratio in data set [4] was 11.7.

On to `CCCNC(=O)c1ccc([N+](=O)[O-])o1`, for which the Ki at Trypanothione reductase came to 336 µM. The molecule also came in with an IC50 with Trypanosoma cruzi [3] of 17 µM. Besides, a half-maximal effect in the data set on HeLa (EC50) was put at 150 µM. The selectivity ratio in data set [4] was found to be 8.8.

Consider `CN(C)CCNC(=O)c1ccc([N+](=O)[O-])o1`, for which, at Trypanothione reductase, the Ki was determined as 136 µM. Further, the IC50 in the data set on Trypanosoma cruzi [3] came out at 36 µM.

Turning to `CCC(C)NC(=O)c1ccc([N+](=O)[O-])o1` (configuration not stated), the inhibitory constant (Ki) at Trypanothione reductase was found to be 1180 µM. Further, half-maximal inhibition in the data set on Trypanosoma cruzi [3] (IC50) was put at 23 µM. The molecule also yielded an EC50 in the data set with HeLa of 165 µM. The selectivity ratio in data set [4] worked out at 7.2.

Take `CCN(CC)CCCNC(=O)c1ccc([N+](=O)[O-])o1`: the Ki at Trypanothione reductase was found to be 128 µM. It took 25 µM to reach half-maximal inhibition in the data set with Trypanosoma cruzi [3] (IC50). Moreover, in the data set on HeLa, the EC50 was found to be 100 µM. Further, the selectivity ratio in data set [4] was 4.

In the case of `CC1CS(=O)(=O)CCN1/N=C/c1ccc([N+](=O)[O-])o1` (configuration not stated) [NIFURTIMOX], on Trypanothione reductase, the Ki worked out at 245 µM. In addition, in the data set with Trypanosoma cruzi [3], 4 µM corresponded to half-maximal inhibition (IC50). Besides, in the data set on HeLa, a half-maximal response (EC50) required 272 µM. Further, the selectivity ratio in data set [4] worked out at 68.

Regarding `CCCCNC(=O)c1ccc([N+](=O)[O-])o1`, the Ki at Trypanothione reductase was determined as 315 µM. In the data set with Trypanosoma cruzi [3], this molecule came in with an IC50 of 26 µM. In addition, in the data set on HeLa, the concentration for a half-maximal effect (EC50) stood at 152 µM. For the same molecule, in data set [4], the selectivity ratio came out at 5.8.

As to `O=C(NCc1ccccc1)c1ccc([N+](=O)[O-])o1`, at Trypanothione reductase, the inhibition constant (Ki) came out at 61 µM. The inhibition result in data set [1] is “Tde”. In addition, in the data set with Trypanosoma cruzi [3], the IC50 was 15 µM. For the same molecule, in the data set on HeLa, the concentration giving a half-maximal response (EC50) came to 123 µM. For the same molecule, in data set [4], the selectivity ratio was determined as 8.2.

On to `O=C(c1ccc([N+](=O)[O-])o1)N1CCCCC1`, for which the Ki at Trypanothione reductase was 282 µM. Also, in the data set with Trypanosoma cruzi [3], the IC50 came to 103 µM.
